From ChEMBL document CHEMBL4602675, “The Marine Natural Product Manzamine A Inhibits Cervical Cancer by Targeting the SIX1 Protein” (J Nat Prod, 2020)
Calls of active or inactive are those of the source. The rule behind the calls is not given here.

What was measured:
[1] = system: SiHa; test: Antiproliferative activity against human SiHa cells assessed as reduction in cell viability after 24 hrs by CellTiter-Glo assay; assay type: functional, cell-based
How it was run: (§1)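 ATP-based luminescent viability readout. Cells were grown in DMEM with 10% FBS, 2 mM L-glutamine and penicillin-streptomycin at 37 °C, 5% CO2. 2 × 10^4 cells/well were seeded, then exposed the next day to 0–40 μM for 24, 48 or 72 h. % viability = 100 × treated/control. IC50 was fitted from a sigmoid dose-response curve. Run at least three times in quadruplicate; mean ± SEM.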

[2] = system: HeLa; test: Antiproliferative activity against human HeLa cells assessed as reduction in cell viability after 48 hrs by CellTiter-Glo assay; assay type: functional, cell-based; how it was run: as §1
[3] = system: SiHa; test: Antiproliferative activity against human SiHa cells assessed as reduction in cell viability after 72 hrs by CellTiter-Glo assay; assay type: functional, cell-based; how it was run: as §1
[4] = system: C-33-A; test: Cell cycle arrest in human C33A cells assessed as accumulation at Sub G1 phase at 4 uM after 24 hrs by propidium iodide staining based flow cytometric analysis (reference value: 0.7%); assay type: functional
How it was run: (§2)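 Cells in DMEM/10% FBS at 37 °C, 5% CO2 were given 4 μM for 24, 48 or 72 h, with DMSO as control. After trypsinization they were fixed in chilled 70% ethanol on ice for 30 min, treated with RNase A (1 mg/mL) for 30 min at room temperature, and stained with PI (20 μg/mL). At least 10 000 events were read by flow cytometry to give sub-G1, G0/G1, S and G2/M fractions; mean ± SEM.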

[5] = system: C-33-A; test: Cell cycle arrest in human C33A cells assessed as accumulation at G0/G1 phase at 4 uM after 48 hrs by propidium iodide staining based flow cytometric analysis (reference value: 54.6%); assay type: functional; how it was run: as §2
[6] = system: SiHa; test: Cell cycle arrest in human SiHa cells assessed as accumulation at G0/G1 phase at 4 uM after 72 hrs by propidium iodide staining based flow cytometric analysis (reference value: 72.8%); assay type: functional; how it was run: as §2
[7] = system: HeLa; test: Cell cycle arrest in human HeLa cells assessed as accumulation at Sub G1 phase at 4 uM after 24 hrs by propidium iodide staining based flow cytometric analysis (reference value: 2.2%); assay type: functional; how it was run: as §2
[8] = system: HeLa; test: Cell cycle arrest in human HeLa cells assessed as accumulation at G2/M phase at 4 uM after 24 hrs by propidium iodide staining based flow cytometric analysis (reference value: 16.4%); assay type: functional; how it was run: as §2
[9] = system: Ca-Ski; test: Cell cycle arrest in human CaSki cells assessed as accumulation at G0/G1 phase at 4 uM after 72 hrs by propidium iodide staining based flow cytometric analysis (reference value: 77.6%); assay type: functional
[10] = system: Ca-Ski; test: Cell cycle arrest in human CaSki cells assessed as accumulation at G2/M phase at 4 uM after 72 hrs by propidium iodide staining based flow cytometric analysis (reference value: 15.2%); assay type: functional
[11] = system: C-33-A; test: Induction of apoptosis in human C33A cells assessed as viable cells at 4 uM after 24 hrs by Annexin V-FITC/PI double staining based flow cytometric analysis (reference value: 93.3%); assay type: functional; conditions: read-out: Activity
[12] = system: C-33-A; test: Induction of apoptosis in human C33A cells assessed as early apoptotic cells at 4 uM after 48 hrs by Annexin V-FITC/PI double staining based flow cytometric analysis (reference value: 12.9%); assay type: functional
[13] = system: SiHa; test: Cell cycle arrest in human SiHa cells assessed as decrease in accumulation at S phase at 4 uM incubated up to 72 hrs by propidium iodide staining based flow cytometric analysis; assay type: functional
How it was run: (§3)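 Cells in DMEM with 10% FBS, 2 mM L-glutamine, pen-strep, 37 °C, 5% CO2; seeded and left overnight, then treated at 4 μM with DMSO as control. Harvested by trypsin at 24, 48 or 72 h, fixed in chilled 70% ethanol 30 min on ice, RNase A (1 mg/mL) 30 min at room temperature, PI (20 μg/mL). Flow cytometry, ≥10 000 events, G0/G1, S, G2/M fractions; mean ± SEM.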

[14] = system: SiHa; test: Cell cycle arrest in human SiHa cells assessed as increase in accumulation at G0/G1 phase at 4 uM incubated for 48 hrs by propidium iodide staining based flow cytometric analysis; assay type: functional; how it was run: as §3
[15] = molecular target: Protein E6 (Human papillomavirus 16) (UniProt P03126); test: Inhibition of Human papillomavirus type16 derived E6 in human CaSki cells assessed as increase in p21 protein expression at 2 to 4 uM after 48 hrs by Western blot analysis; assay type: cell-based; conditions: Ca-Ski
Protein E6 (Human papillomavirus 16), sequence (P03126 whole entry): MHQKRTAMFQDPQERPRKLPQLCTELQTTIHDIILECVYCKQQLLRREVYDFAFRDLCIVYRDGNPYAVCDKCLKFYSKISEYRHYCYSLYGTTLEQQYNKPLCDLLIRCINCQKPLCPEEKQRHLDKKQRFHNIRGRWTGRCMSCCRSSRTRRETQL
How it was run: (§4)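 Cells were seeded at 1 × 10^6 per 100 mm dish and treated next day with 2 or 4 μM for 48 h. They were trypsinised, PBS-washed and lysed in RIPA with protease inhibitors. Equal protein was run on SDS-PAGE and transferred to PVDF. Primary antibodies were used at 1:500, with BSA 3% for blocking and antibodies for CK2α, Rb and pRb, otherwise 5% milk in TBST. HRP secondary at 1:2000, chemiluminescence detection.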

[16] = system: C-33-A; test: Cell cycle arrest in human C33A cells assessed as increase in p53 protein expression at 2 to 4 uM after 48 hr by Western lot analysis; assay type: functional, cell-based
How it was run: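 Western blot. 1 × 10^6 cells were seeded per 100 mm dish and exposed the next day to 2 or 4 μM for 48 h. Cells were trypsinized and lysed in RIPA buffer with protease inhibitors. Equal protein was run on SDS-PAGE and transferred to PVDF, which was blocked in 5% milk/TBST. Anti-p53 and anti-p21 (also GAPDH) were used at 1:500 and HRP secondary at 1:2000; chemiluminescent detection.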

[17] = molecular target: T1, Homeobox protein SIX1 (Homo sapiens) (UniProt Q15475); test: Inhibition of SIX1 in human C33A cells at 2 to 4 uM after 48 hrs by Western blot analysis; assay type: cell-based; conditions: C-33-A; how it was run: as §4
T1 sequence (whole entry): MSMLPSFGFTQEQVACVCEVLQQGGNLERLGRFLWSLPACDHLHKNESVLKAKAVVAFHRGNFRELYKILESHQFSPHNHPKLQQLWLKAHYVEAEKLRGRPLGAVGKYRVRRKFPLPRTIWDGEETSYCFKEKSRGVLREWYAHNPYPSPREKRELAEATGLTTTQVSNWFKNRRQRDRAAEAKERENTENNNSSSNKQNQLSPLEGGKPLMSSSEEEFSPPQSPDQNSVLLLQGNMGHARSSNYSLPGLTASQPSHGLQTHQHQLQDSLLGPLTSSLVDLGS

[18] = molecular target: Casein kinase II subunit alpha (Homo sapiens) (UniProt P68400); test: Inhibition of CK2alpha in human HeLa cells at 2 to 4 uM after 48 hrs by Western blot analysis; assay type: cell-based; how it was run: as §4
Casein kinase II subunit alpha (Homo sapiens), sequence (P68400 whole entry, looked up): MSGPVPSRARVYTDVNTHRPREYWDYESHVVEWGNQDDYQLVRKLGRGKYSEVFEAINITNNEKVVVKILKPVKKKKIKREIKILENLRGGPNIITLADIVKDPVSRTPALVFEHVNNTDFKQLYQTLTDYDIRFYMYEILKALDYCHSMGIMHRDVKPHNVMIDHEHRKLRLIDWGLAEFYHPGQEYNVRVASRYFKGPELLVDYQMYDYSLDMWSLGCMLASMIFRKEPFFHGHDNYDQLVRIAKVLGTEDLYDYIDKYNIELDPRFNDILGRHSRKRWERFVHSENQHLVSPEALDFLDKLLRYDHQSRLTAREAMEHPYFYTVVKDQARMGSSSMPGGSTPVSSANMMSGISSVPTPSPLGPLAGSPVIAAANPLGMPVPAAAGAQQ

[19] = molecular target: Casein kinase II subunit alpha (Homo sapiens) (UniProt P68400); test: Potency index, ratio for inhibition activity of apigenin to test compound for inhibition of CK2alpha in human C33A cells after 48 hrs by Western blot analysis; assay type: cell-based; conditions: C-33-A
How it was run: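 Cells plated at 1 × 10^6 per 100 mm dish and treated next day for 48 h with test compound (2 or 4 μM) or apigenin (10, 20 or 40 μM). RIPA lysates with protease inhibitors; equal protein loaded for SDS-PAGE, then PVDF transfer. Blocked in 5% milk/TBST (3% BSA for CK2α); anti-SIX1 or anti-CK2α 1:500, HRP secondary 1:2000; chemiluminescent detection.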

[20] = Toxicity in po dosed rat; assay type: organism-based; conditions: in vivo

Work on `O[C@]12C=C(c3nccc4c3[nH]c3ccccc34)[C@@H]3CCN(CCCC/C=C\CC1)C[C@@]31C[C@@H]3/C=C\CCCCN3[C@H]12` [MANZAMINE A] yielded an IC50 [1] of 19.9 µM, an IC50 [2] of 4 µM and an IC50 [3] of 4.1 µM. It also gave an Activity [4] of 1.8%, an Activity [5] of 44.2% and an Activity [6] of 78.6%. The Activity [7] was 2.1%, the Activity [8] was 13.8% and the Activity [9] was 81.7%. The Activity [10] was 10.2%, the viability at 4 µM [11] was 72.7% and the Activity [12] was 9.7%. For the same molecule, the Activity [13] was “Active”, the “fold change (FC)” value [14] was 1.2 and the inhibition [15] was “Active”. For the same molecule, the Activity [16] was “inactive”, the inhibition [17] was “Active” and the inhibition [18] was “Active”. For the same molecule, the Ratio [19] was 10 and the LD50 [20] was 200 to 300 mg/kg.
